Assay results from ChEMBL document CHEMBL1123442 (J Med Chem, 1986).
pIC50: −log10 of the molar value.

Key:
[1] = test system: Lewis lung carcinoma cell line; assay: In vivo for antitumor activity against Lewis lung carcinoma; assay type: functional, Mus musculus
How it was run: (§1)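 Mice inoculated intravenously with 10^6 Lewis lung carcinoma cells, then drug intraperitoneally in 0.1 mL 30% v/v ethanol-water on days 5, 9 and 13. D50 (mg/kg per day for 50% ILS) taken from dose-response graph. ILS at optimal dose versus untreated tumor-bearing controls. Survivors counted at 40 days.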

[2] = test system: Lewis lung carcinoma cell line; assay: Evaluated in vivo for antitumor activity against Lewis lung carcinoma; assay type: functional, Mus musculus; how it was run: as §1
L1210 = assay: In vitro for cytotoxicity against murine leukemia cells (L1210); assay type: functional, cell-based; settings: Mus musculus
P388 [3] = assay: In vivo for antitumor activity against P388 leukemia; assay type: functional, Mus musculus
How it was run: (§2)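 Mice given 10^6 P388 leukemia cells intraperitoneally, then drug intraperitoneally in 0.1 mL 30% v/v ethanol-water on days 1, 5 and 9. D50 (mg/kg per day giving 50% ILS) read from dose-response graph. ILS at optimal dose versus untreated controls. Long-term survival counted at 30 days.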

P388 [4] = assay: In vivo for antitumor activity against P388 leukemia.; assay type: functional, Mus musculus; how it was run: as §2
HCT-8 = assay: In vitro for cytotoxicity against human colon tumor cells (HCT-8) in culture; assay type: functional, cell-based
poly[d(A-T)] = assay: Binding constant relative to amsacrine (Δlog K) for DNA binding by ethidium bromide displacement; settings: Bos taurus

Structure (SMILES) | ILSmax [1] [%] | OD [1] [mg/kg] | D50 [2] [mg/kg] | pIC50 (L1210) | D50 (P388 [3]) [mg/kg] | ILSmax (P388 [3]) [%] | OD (P388 [4]) [mg/kg] | pIC50 (HCT-8) | Δlog K (poly[d(A-T)])
CNc1cc(NS(C)(=O)=O)ccc1Nc1c2cccc(C)c2nc2c(C)cccc12 | 125 | 65 | 25 | 7.04 | 6 | 202 | 45 | 6.72 | 
CNc1cc(NS(C)(=O)=O)ccc1Nc1c2ccccc2nc2cc(OC)ccc12 | 75 | 20 | 15 | 7.46 | 4.5 | 132 | 8.9 | 6.74 | 
COc1cc(NS(C)(=O)=O)ccc1Nc1c2ccccc2nc2cc(Br)ccc12 |  |  |  |  |  |  |  |  | 0.72
CNC(=O)c1ccc2c(Nc3ccc(NS(C)(=O)=O)cc3NC)c3ccccc3nc2c1 |  |  |  | < 5.80 | 30 | 62 | 65 | < 6.98 | 
CNc1cc(NS(C)(=O)=O)ccc1Nc1c2ccc(Cl)cc2nc2c(OC)cccc12 | 159 | 45 | 13 | 6.92 | 20 | 236 | 65 | 6.84 | 
CNC(=O)c1cccc2c(Nc3ccc(NS(C)(=O)=O)cc3NC)c3ccccc3nc12 | 91 | 45 | 6.8 | 7.25 | 30 | 82 | 65 | 5.74 | 
CNc1cc(NS(C)(=O)=O)ccc1Nc1c2ccccc2nc2c(Cl)cccc12 | 59 | 100 | 80 | 6.16 | 65 | 64 | 100 | 6.13 | 
CNc1cc(NS(C)(=O)=O)ccc1Nc1c2ccc(F)cc2nc2c(C)cccc12 | 143 | 45 | 25 | 6.82 | 6 | 152 | 45 | 6.82 | 
COc1cc(NS(C)(=O)=O)ccc1Nc1c2ccccc2nc2cc(Cl)ccc12 |  |  |  |  |  |  |  |  | 0.49
COc1ccc2c(Nc3ccc(NS(C)(=O)=O)cc3OC)c3ccccc3nc2c1 |  |  |  |  |  |  |  |  | 0.26
COc1cc(NS(C)(=O)=O)ccc1Nc1c2ccccc2nc2cc(C)ccc12 |  |  |  |  |  |  |  |  | 0.38
CNc1cc(NS(C)(=O)=O)ccc1Nc1c2ccc(Br)cc2nc2c(OC)cccc12 | 111 | 65 | 40 | 7.39 | 9 | 174 | 65 | 6.82 | 
COc1cc(NS(C)(=O)=O)ccc1Nc1c2ccccc2nc2c(C)cccc12 |  |  |  |  |  |  |  |  | 0.46
CNc1cc(NS(C)(=O)=O)ccc1Nc1c2ccc(C)cc2nc2c(C)cccc12 | 93 | 5.9 | 4.2 | 7.72 | 2 | 92 | 5.9 | 7.62 | 
CNc1cc(NS(C)(=O)=O)ccc1Nc1c2ccccc2nc2c(F)cccc12 | 55 | 65 | 60 | 6.40 | 20 | 152 | 45 | 6.16 | 
CNc1cc(NS(C)(=O)=O)ccc1Nc1c2ccc(F)cc2nc2c(OC)cccc12 | 85 | 65 | 45 | 6.70 | 20 | 100 | 65 | 6.43 | 
CNc1cc(NS(C)(=O)=O)ccc1Nc1c2ccccc2nc2c(C)c(C)ccc12 | 155 | 20 | 10 | 7.37 | 7 | 148 | 13.3 | 7.12 | 

Structure (SMILES) | ILSmax [1] [%] | OD [1] [mg/kg] | D50 [2] [mg/kg] | pIC50 (L1210) | D50 (P388 [3]) [mg/kg] | ILSmax (P388 [3]) [%] | OD (P388 [4]) [mg/kg] | pIC50 (HCT-8) | Δlog K (poly[d(A-T)])
COc1cc(NS(C)(=O)=O)ccc1Nc1c2ccccc2nc2ccc(C)cc12 |  |  |  |  |  |  |  |  | -0.22
CNC(=O)c1cccc2c(Nc3ccc(NS(C)(=O)=O)cc3OC)c3ccccc3nc12 |  |  |  |  |  |  |  |  | -0.03
COc1cc(NS(C)(=O)=O)ccc1Nc1c2ccccc2nc2ccc(Cl)cc12 |  |  |  |  |  |  |  |  | -0.08
COc1cc(NS(C)(=O)=O)ccc1Nc1c2ccccc2nc2cc(F)ccc12 |  |  |  |  |  |  |  |  | -0.03
CNc1cc(NS(C)(=O)=O)ccc1Nc1c2ccccc2nc2c(C)cccc12 | 139 | 20 | 8.9 | 7.28 | 3 | 157 | 13.3 | 7.10 | 
COc1cc(NS(C)(=O)=O)ccc1Nc1c2ccccc2nc2cc(I)ccc12 |  |  |  |  |  |  |  |  | 0.78
CNc1cc(NS(C)(=O)=O)ccc1Nc1c2ccc(OC)cc2nc2c(C)cccc12 | 50 | 4 | 4 | 7.80 | 0.3 | 166 | 1.8 | 7.54 | 
CNc1cc(NS(C)(=O)=O)ccc1Nc1c2ccccc2nc2cc(F)ccc12 | 79 | 45 | 20 | 7.03 | 15 | 157 | 45 | 6.34 | 
CNC(=O)c1cccc2c(Nc3ccc(NS(C)(=O)=O)cc3OC)c3cccc(C)c3nc12 [ASULACRINE] |  | 30 |  |  |  |  | 20 |  | 
COc1ccc2[nH]c3ccccc3c(=Nc3ccc(NS(C)(=O)=O)cc3OC)c2c1 |  |  |  |  |  |  |  |  | -0.08
CNc1cc(NS(C)(=O)=O)ccc1Nc1c2ccccc2nc2ccccc12 |  | 30 |  |  |  |  | 13.3 |  | 
COc1cc(NS(C)(=O)=O)ccc1Nc1c2ccccc2nc2c(Cl)cccc12 |  |  |  |  |  |  |  |  | 0.19
CNc1cc(NS(C)(=O)=O)ccc1Nc1c2ccccc2nc2cc(Cl)ccc12 | 98 | 20 | 15 | 7.62 | 10 | 149 | 30 | 6.77 | 
CNc1cc(NS(C)(=O)=O)ccc1Nc1c2cccc(OC)c2nc2c(OC)cccc12 | 116 | 65 | 30 | 6.89 | 25 | 14 | 150 | 6.80 | 
CNc1cc(NS(C)(=O)=O)ccc1Nc1c2ccccc2nc2c(OC)cccc12 | 153 | 45 | 19 | 6.89 | 5 | 170 | 45 | 6.85 | 
CNc1cc(NS(C)(=O)=O)ccc1Nc1c2ccc(Cl)cc2nc2c(C)cccc12 | 126 | 30 | 8 | 7.82 | 5 | 128 | 13.3 | 7.14 | 
COc1cc(NS(C)(=O)=O)ccc1Nc1c2ccccc2nc2c(OC)cccc12 |  |  |  |  |  |  |  |  | 0.37
